Screening data (PubChem)
Only some compounds are listed: those with a hit (about 0.79% of all), similar ones and a draw of the others.
UCH37 DUB inh – human UCH37 deubiquitinating enzyme inhibition; purified proteasome/UCH37, Ub-AMC cleavage fluorescence; AID 588478; 330,000 compounds, 0.33% hits; Q9Y5K5; inhibition, % (test concentration not listed);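 active = mean inhibition over replicate wells above about 20%, limit read from the data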;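 also: 0% = compound-free wells with enzyme and 100% = wells lacking proteasome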
Target sequence (Q9Y5K5 whole entry, looked up): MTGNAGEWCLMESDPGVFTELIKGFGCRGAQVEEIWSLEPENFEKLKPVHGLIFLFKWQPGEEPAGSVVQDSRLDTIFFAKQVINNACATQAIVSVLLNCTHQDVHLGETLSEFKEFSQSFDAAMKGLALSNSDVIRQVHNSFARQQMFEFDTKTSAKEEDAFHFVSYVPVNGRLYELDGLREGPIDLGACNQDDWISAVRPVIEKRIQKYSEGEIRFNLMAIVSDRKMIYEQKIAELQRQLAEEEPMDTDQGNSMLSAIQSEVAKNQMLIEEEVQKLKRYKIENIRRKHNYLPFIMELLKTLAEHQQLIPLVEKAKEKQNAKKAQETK
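Material: human UCH37 enzyme supplied as purified proteasome complex / Amount: 0.15 nM proteasome as dispensed / Buffer or medium: pH 7.4 Tris-HCl (50 mM) with ovalbumin, ATP-MgCl2, DTT / Times: preincubation 30 min, reaction 25 min, room temperature / Technique: AMC fluorescence from Ub-AMC cleavage, excitation 355 nm, emission 460 nm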
Rin1 Abl inh – inhibitors of human Rin1-Abl protein interaction; P00519+Q13671; TR-FRET Rin1/Abl binding, biochemical; inhibition, % at 7.35 µM; 360,000 compounds, 0.4% hits; AID 588664; in the data active = inhibition above about 5%, passing the limit was not always enough
PKA-R2B act – activates the human PKA-R2B holoenzyme complex. P22694+P31323. PKA-R2B holoenzyme dissociation, Cy5-IP20 fluorescence polarization; R2B truncated from residue 108, S112A mutant; 0% DMSO only, 100% 113 µM cGMP. activation, % at 11.4 µM. 340,000 compounds, 0.079% hits;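 active = activation above a cutoff set at the mean over all compounds plus 3 SD, cut at about 18% in these data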;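 also: higher means more holoenzyme dissociation and a rise in polarization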
Target sequence (P31323 whole entry, looked up, other chains not shown, the tested form may be a part): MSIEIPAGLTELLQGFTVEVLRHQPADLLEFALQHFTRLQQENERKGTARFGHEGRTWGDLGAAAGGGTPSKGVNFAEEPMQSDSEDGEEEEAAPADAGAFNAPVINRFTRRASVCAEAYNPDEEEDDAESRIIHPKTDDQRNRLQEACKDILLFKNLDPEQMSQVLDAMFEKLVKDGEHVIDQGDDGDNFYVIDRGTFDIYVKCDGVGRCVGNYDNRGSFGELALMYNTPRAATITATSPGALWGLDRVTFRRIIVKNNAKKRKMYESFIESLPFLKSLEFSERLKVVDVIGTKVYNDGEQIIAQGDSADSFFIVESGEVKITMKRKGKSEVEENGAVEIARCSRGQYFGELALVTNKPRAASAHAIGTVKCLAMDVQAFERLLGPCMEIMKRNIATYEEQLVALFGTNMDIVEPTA
PKA-R1A activ – PKA-R1A complex activation; P00514+P68181; PKA-R1A dissociation, Cy5-IP20 fluorescence polarization; scaled: DMSO 0%, 113 µM cGMP 100%; activation, % at 11.4 µM; 340,000 compounds, 0.083% hits; AID 504707;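 active = percent activation above the mean of all tested compounds plus 3 SD, cut at about 19% in these data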;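 also: higher means more PKAc released from R1A so a rise in polarization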
R1A FP artifact – fluorescence polarization artifact in PKA-R1A activator counter-screen. shares compounds with PKA-R1A activ. Cy5-IP20 peptide alone, fluorescence polarization artifact counterscreen. activation, % at 11.4 µM. 280 compounds, 7% hits;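 active = mean activation over triplicate runs exceeds the adjusted cutoff derived for the parent primary screen, cut at about 19% in these data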;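 also: no PKA protein present so any polarization rise reflects compound interference; 0% = tracer peptide mix alone and 100% = mix with added PKA catalytic subunit; higher means stronger polarization artifact and likely false positive in parent screen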
PKA-R1A confirm – confirmation of PKA-R1A complex activators | shares compounds with PKA-R1A activ | Cy5-IP20 fluorescence polarization, PKA-R1A holoenzyme dissociation | activation, % at 11.4 µM | 280 compounds, 9% hits | AID 504800;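 active = mean activation over replicate wells exceeds the adjusted hit threshold taken from the earlier primary screen, cut at about 20% in these data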;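 also: 0% = holoenzyme mix with DMSO only and 100% = cGMP-activated control wells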
UCH37 confirm – confirmation of human UCH37 deubiquitinating enzyme inhibitors | shares compounds with UCH37 DUB inh | 480 compounds, 27% hits | inhibition, % at 20 µM | Proteasome-bound UCH37, Ub-AMC cleavage fluorescence;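 active = average inhibition over replicates above about 50%, so the earlier screening hit is confirmed, limit read from the data; inactive = the rest, counted as false positives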;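 also: based on cleavage rate fitted by regression over a 30 min kinetic read; 0% = proteasome plus Ub-AMC and 100% = Ub-AMC without proteasome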
Starred values were filed as active, the others as inactive; . = not tested or not shown; ! = a repeat was not active.

SMILES	UCH37 DUB inh	Rin1 Abl inh	PKA-R2B act	PKA-R1A activ	others
CCCCCCCCCCCCCCCC[n+]1cccc(C(=O)N(CC)CC)c1	58.2*!	-2.4	-15.4	-21.3	UCH37 confirm=65.8*
CCOC(=O)/C(=C\C=C1/Sc2cc(OCC)c(OCC)cc2N1CC)C(C)=O	29.5*	-13.6	-7.3	-20.1	UCH37 confirm=17.7
CCOc1cc(C(c2c(C)[nH][nH]c2=O)c2c(C)[nH][nH]c2=O)ccc1O	57.8*	-5.9	-0.7	2.3	UCH37 confirm=39.8
COc1ccc(C(=O)N/N=C/c2ccc(OC)c(COc3ccccc3)c2)cc1	.	-0.7	1.3	10.4
CCCCOc1ccc(N2CC(C(=O)NCCc3ccc(OC)c(OC)c3)CC2=O)cc1 (stereo not given)	1.2	-2.0	3.0	5.7
CC1C(=O)N(Cc2cn(CCC3OCCO3)nn2)CCS(=O)(=O)N1Cc1ccc(-c2ccc(F)cc2)cc1 (stereo not given)	.	1.5	-13.2	19.7*	R1A FP artifact=1.8;PKA-R1A confirm=1.8
CC(C)CNC(=S)NC1CC2CCCC(C1)N2Cc1ccco1 (stereo not given)	1.2	0.4	-4.3	-1.6
COCCN(C(=O)c1ccco1)c1nc(-c2ccc(OC)cc2)cs1	.	-3.4	0.1	-2.9
CCC(=O)N(C1=C(NC(C)C)C(=O)c2ccccc2C1=O)C(C)C	46.4*	-0.4	3.3	0.2	UCH37 confirm=21.7
CC(C)Nc1nc(Cl)nc(NCCOc2ccccc2)n1	5.1	0.9	5.4	-3.0
CCCCC1CCC(C(=O)NC2CCS(=O)(=O)C2)CC1 (stereo not given)	4.4	0.8	-9.1	7.9
COc1ccc(-c2[nH]n(-c3ccc([N+](=O)[O-])cc3)c(=O)c2C=NCC2CCCO2)cc1 (stereo not given)	0.9	0.7	9.6	19.8*	R1A FP artifact=3.9;PKA-R1A confirm=1.7
CCN(CC)CCOC(=O)C(Cc1ccco1)Cc1cccc2ccccc12 (stereo not given)	4.0	-3.1	-2.8	23.8*	R1A FP artifact=1.1;PKA-R1A confirm=0.3
O=C(O)CCCNc1cc(N2CCN(C(=O)c3ccco3)CC2)c2noc3c2c1C(=O)c1ccccc1-3	.	-3.8	-3.1	3.5
O=c1[nH]c2c(Br)cnc([N+](=O)[O-])c2[nH]1	8.1	-1.1	3.8	-0.7
CNC(=O)CSc1nc2nc(C)cc(C)n2n1	0.1	1.1	8.2	-13.3
CS(=O)(=O)N1CCN(C(=O)c2ccc3c(c2)OCCO3)CC1	4.2	0.1	5.2	-8.1
Cc1ccc(NC(=O)CSc2nc3ccccc3c(=O)n2CC2CCCO2)cc1 (stereo not given)	3.1	3.3	2.6	18.6*	R1A FP artifact=-3.5;PKA-R1A confirm=2.7
O=C(Cn1cc(C(F)(F)F)cc(Cl)c1=O)NCC1COc2ccccc2O1 (stereo not given)	2.3	-2.2	8.6	-1.7
CC(CCC(=O)O)C1CC[C@@]2(C)C3C(=O)CC4C(C)(C)C(O)CC[C@]4(C)C3C(=O)C[C@]12C (stereo not given in full)	0.9	0.8	6.4	19.6*	R1A FP artifact=8.2;PKA-R1A confirm=4.0
COc1ccccc1N1CCN(C(=O)CNC(=O)Cn2cnc3sc(C)c(C)c3c2=O)CC1	0.4	6.1	-6.7	-8.3
O=C(NN=Cc1cc(Br)c(Br)o1)c1cccnc1	13.5	.	.	.
CN(C)S(=O)(=O)c1cc(C(=O)O)c(NC2CCCCC2)cc1Cl	3.1	-1.6	-7.7	6.8
Cc1ccc(S(=O)(=O)NC2CC(C)(C)NC(C)(C)C2)cc1C	.	1.3	-1.9	19.2*	R1A FP artifact=1.4;PKA-R1A confirm=5.0
CCOC(=O)/C(=C/C=C1\Sc2cc(OCC)c(OCC)cc2N1CC)C(C)=O	7.3	-13.8	-11.6	-3.5
SMILES	UCH37 DUB inh	Rin1 Abl inh	PKA-R2B act	PKA-R1A activ	others
C=CCc1cccc2cc(C(=O)OCC(=O)c3ccccc3)c(=O)oc12	-2.2	0.8	2.5	-12.5
O=[N+]([O-])c1ccc(/C=N/N2CCN(c3ccncc3S(=O)(=O)N3CCCCC3)CC2)cc1	.	-0.5	8.4	6.9
CCCCCCCCCCCCCCCC[n+]1ccc(/C=N/O)cc1	.	-4.1	-4.5	2.9
Cc1ccc(C(=O)NN=Cc2cc(Br)c(Br)o2)cn1	27.8*	.	.	.	UCH37 confirm=13.3
O=C(O)CN1C(=O)/C(=C\c2cc(Br)ccc2OCc2ccc([N+](=O)[O-])cc2)SC1=S	20.4*	3.3	0.9	24.6*	R1A FP artifact=0.5;PKA-R1A confirm=1.0
COc1ccc(CN(C)C(=O)CNC(=O)c2sc3ccccc3c2Cl)c(OC)c1OC	-2.0	-2.5	-5.7	2.2
COc1ccccc1CNC(=O)C(C)NS(=O)(=O)c1ccccc1 (stereo not given)	-0.3	-4.8	5.2	18.6*	R1A FP artifact=0.9;PKA-R1A confirm=-0.2
O[C@@H]1CN(C2CCN(Cc3ccccc3)CC2)CC[C@H]1N1CCCCCC1	.	-0.9	2.6	-6.3
Cc1noc(C)c1NC(=O)Nc1cccc2c1O[C@H](CN(C)S(=O)(=O)c1cccs1)[C@@H](C)CN([C@H](C)CO)C2=O	13.2	2.7	3.4	6.6
CCCCCCCCCCCCCCCC[n+]1ccccc1	79.2*	-1.5	-1.1	-21.7	UCH37 confirm=97.4*
Nc1ccc(C(=O)OCC(=O)N2CCOCC2)cc1[N+](=O)[O-]	37.6*	-7.1	-1.3	-9.4	UCH37 confirm=7.5
COc1cccc(C(=O)Nc2nnc(SCC(=O)Nc3ccc(NC(C)=O)cc3)s2)c1	5.1	-0.3	4.5	20.1*	R1A FP artifact=1.1;PKA-R1A confirm=-2.6
[O-][n+]1ccccc1SCc1ccccc1	1.8	-0.8	3.2	18.8*	R1A FP artifact=2.2;PKA-R1A confirm=3.1
O=C(Nc1nc(-c2ccccn2)cs1)c1ccc(-c2ccccc2F)o1	-18.1	0.6	-1.0	-0.4
CC(=O)N1N=C(N)SC1c1cccc([N+](=O)[O-])c1 (stereo not given)	3.7	-0.4	12.2	-5.3
CC(=O)N(N=C1Sc2ccccc2C1=O)c1ccc(C)cc1C	34.8*	.	.	.	UCH37 confirm=26.3
O=C(Nc1ccc(N2CCN(c3ccc(O)cc3)CC2)cc1)Oc1ccccc1	3.7	3.3	15.7	19.8*	R1A FP artifact=14.5;PKA-R1A confirm=16.5
c1ccc2c(C[C@@H]3CNCCN3CCCCC3CCCCC3)cccc2c1	.	2.7	-10.8	-8.7
COc1ccc(C=NNC(=O)c2cc(O)c(O)c(O)c2)cc1CN1CCN(c2ccc(F)cc2)CC1	10.6	.	.	.
COC(=O)C1CCN(S(=O)(=O)CCNC(=O)c2ccc3c(c2)OCO3)CC1	3.3	1.4	4.3	-3.5
COc1ccc(NC(=O)c2ccc(Br)o2)cc1	40.5*	4.0	-8.8	-0.8	UCH37 confirm=1.7
CCOC(=O)C1=C[C@@H](C(C)(C)C)N(S(=O)(=O)c2ccc(C)cc2)[C@H]1c1ccccc1Cl	.	2.8	.	.
COC(=O)CNC(=O)COc1ccccc1	-5.9	0.5	3.8	20.4*	R1A FP artifact=-2.7;PKA-R1A confirm=-1.3
CCn1c(C)[n+](CC)c2ccc(S(=O)(=O)N(C)C)cc21	3.8	-0.8	-18.4	-11.9
O=[N+]([O-])c1cc([N+](=O)[O-])c2oc(-c3ccccc3)c(Br)c2c1O	26.7*	-3.2	12.4	0.3	UCH37 confirm=71.0*
c1ccc(C[C@H]2CNCCN2CCCCC2CCCCC2)cc1	35.9*	3.0	-4.1	-7.0	UCH37 confirm=4.3
COc1ccc([C@@H]2[C@@H]3C(=O)N(C(C)(C)C)C(=O)[C@@H]3[C@]3(CC(C)C)C(=O)N(c4cccc(F)c4)C(=O)N23)cc1	4.6	0.9	-1.9	19.4*	R1A FP artifact=-3.1;PKA-R1A confirm=-4.6
O=C(O)CCCCCN1C(=O)/C(=C/c2ccncc2)SC1=S	1.1	2.0	-6.6	-1.4
